Most compounds without a hit are left out; they make up all but 2.8% or so of the library.
ASAP1 GAP inh: inhibitors of human ASAP1 ArfGAP activity; ASAP1-stimulated ARF1 GTP hydrolysis, GDP FP detection; inhibition, % at 16.5 µM; 0.19% of 360,000 active; in the data active = inhibition above about 25%;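 also: 0% = vehicle with enzyme and substrate and 100% = no enzyme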
pPAFAH FP inh: pPAFAH (human) enzyme inhibition; Q13093; recombinant pPAFAH, FP-rhodamine probe fluorescence polarization; inhibition, % at 3.39 µM; 1.5% of 330,000 active;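 active = inhibition above the mean inhibition across the screen plus 3 SD, cut at about 25% in these data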;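 also: inhibitors block binding of the rhodamine activity-based probe so polarization drops; 0% = enzyme with DMSO and 100% = wells lacking pPAFAH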
ARFGAP1 inhibitor: inhibits rat ARF GTPase activating protein 1 | Arfgap1-stimulated ARF1 GTP hydrolysis, GDP FP detection | inhibition, % at 16.5 µM | 0.26% of 360,000 active;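 active = inhibition above a per-plate limit, mean inhibition of low control wells plus 3 SD, cut at about 25% in these data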;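 also: 0% = DMSO wells with enzyme and 100% = wells lacking Arfgap1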
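Material – truncated rat Arfgap1 GAP domain · Buffer or medium – HEPES-based buffer, pH 7.5 · Reagent – human ARF1(Δ1-17)-GTP substrate · Dosing – 16.5 µM single point, 1.26% DMSO · Schedule – GTP hydrolysis reaction 2 h at 25 °C · Technique – GDP detection by fluorescence polarization · Benchmarks – No-Arfgap1 wells (100%) versus DMSO full-reaction wells (0%) · Repeats – single replicate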
PAFAH2 FP inh: PAFAH2 (human) inhibition | Q99487 | 0.99% of 340,000 active | inhibition, % at 3.39 µM | recombinant PAFAH2, FP-rhodamine activity probe, fluorescence polarization;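 active = inhibition above the mean over all tested compounds plus 3 SD, cut at about 30% in these data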;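 also: inhibitors block probe labeling of enzyme so polarization drops; 0% = enzyme with DMSO and 100% = wells lacking PAFAH2 protein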
PAFAH1B3 inh: inhibitors of human PAFAH1B3 | recombinant PAFAH1B3, FP-rhodamine probe, fluorescence polarization | Q15102 | inhibition, % at 3.39 µM | AID 492972 | 0.28% of 340,000 active;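 active = inhibition above the screen-wide average of all tested compounds plus 3 SD, cut at about 25% in these data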;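 also: 0% = enzyme with DMSO only and 100% = wells lacking PAFAH1B3 protein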
Target sequence (Q15102 whole entry, looked up): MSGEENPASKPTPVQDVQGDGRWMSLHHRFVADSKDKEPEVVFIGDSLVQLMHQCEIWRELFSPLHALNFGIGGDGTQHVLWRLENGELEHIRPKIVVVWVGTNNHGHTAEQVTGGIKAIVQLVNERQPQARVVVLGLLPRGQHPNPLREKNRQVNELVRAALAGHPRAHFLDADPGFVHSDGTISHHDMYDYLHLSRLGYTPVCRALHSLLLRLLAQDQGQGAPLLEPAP
PAFAH1B2 inh: inhibitors of human PAFAH1B2; 1.2% of 340,000 active; recombinant PAFAH1B2, FP-rhodamine activity probe, fluorescence polarization; AID 492953; inhibition, % at 3.39 µM;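 active = inhibition above the mean of all tested compounds plus 3 SD, cut at about 24% in these data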;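 also: 0% = enzyme with DMSO and 100% = wells lacking PAFAH1B2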
Target sequence (P68402 whole entry, looked up): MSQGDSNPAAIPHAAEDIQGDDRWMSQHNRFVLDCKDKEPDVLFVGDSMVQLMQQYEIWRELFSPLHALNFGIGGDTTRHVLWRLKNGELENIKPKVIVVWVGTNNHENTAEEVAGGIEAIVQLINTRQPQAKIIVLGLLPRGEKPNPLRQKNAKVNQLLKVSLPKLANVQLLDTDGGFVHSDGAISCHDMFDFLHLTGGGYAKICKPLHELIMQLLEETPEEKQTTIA
pPAFAH confirm: confirmation of human plasma PAF acetylhydrolase (pPAFAH) inhibitors; shares compounds with pPAFAH FP inh; recombinant pPAFAH, FP-Rh probe fluorescence polarization; inhibition, % at 3.39 µM; 72% of 2,300 active; AID 463230;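 active = mean inhibition of the triplicate above the hit cutoff set for the earlier primary screen, cut at about 25% in these data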;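 also: 0% = enzyme with DMSO and 100% = wells lacking pPAFAH enzyme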
* hit, by the source's call.

Screening CCOC(=O)N1CCN(S(=O)(=O)c2ccc(C(=O)NNc3nc4c(C)cccc4s3)cc2)CC1 returned ASAP1 GAP inh -7, pPAFAH FP inh 19, ARFGAP1 inhibitor -5, PAFAH2 FP inh -13, PAFAH1B3 inh 17 and PAFAH1B2 inh 8.
`CSc1ccccc1CNC(=O)C1(C)CCCN1CC(C)C` (centres undefined) gave ASAP1 GAP inh 4 and ARFGAP1 inhibitor 0.
For CC1CCCCN1c1ncnc2ccccc12 (centres undefined) the results were ASAP1 GAP inh -7, pPAFAH FP inh 3, ARFGAP1 inhibitor 3, PAFAH2 FP inh 0, PAFAH1B3 inh 0 and PAFAH1B2 inh 5.
`CCCNc1c(F)c(F)c2c(C)c3ccccc3nc2c1F` gave ASAP1 GAP inh -10, pPAFAH FP inh 35*, ARFGAP1 inhibitor 7, PAFAH2 FP inh 20, PAFAH1B3 inh 12, PAFAH1B2 inh 6 and pPAFAH confirm 20.
For Cc1nc(C)c(C(=O)Nc2cccc(C)c2C)s1 the results were ASAP1 GAP inh -3, pPAFAH FP inh 1, ARFGAP1 inhibitor -2, PAFAH2 FP inh 4, PAFAH1B3 inh 15 and PAFAH1B2 inh 4.
For COc1ccc(C(C[N+](=O)[O-])c2c(C)[nH]c3ccccc23)cc1OC (centres undefined) the results were ASAP1 GAP inh -2, pPAFAH FP inh 9, ARFGAP1 inhibitor 0, PAFAH2 FP inh -1, PAFAH1B3 inh 9 and PAFAH1B2 inh -3.
O=C1CC(=O)N(Cc2ccco2)C(=O)N1 was read as ASAP1 GAP inh 6, pPAFAH FP inh 37*, ARFGAP1 inhibitor -8, PAFAH2 FP inh 26, PAFAH1B3 inh 0, PAFAH1B2 inh 1 and pPAFAH confirm 5.
`O=C(NCC1CCN(C(=O)C(=O)c2cc3ccccc3o2)CC1)c1ccc2c(c1)OCCCO2` gave ASAP1 GAP inh -5 and ARFGAP1 inhibitor 0.
For COC(=O)c1ccc(COC(=O)CNC(=O)C2CCCCC2)cc1 the results were ASAP1 GAP inh 10, pPAFAH FP inh 4, ARFGAP1 inhibitor 2, PAFAH2 FP inh 4, PAFAH1B3 inh 1 and PAFAH1B2 inh 0.
`O=C(NCc1ccco1)c1sc(=S)n2c1[nH]c(=O)c1ccccc12` gave ASAP1 GAP inh 4, pPAFAH FP inh 47*, ARFGAP1 inhibitor -12, PAFAH2 FP inh 30, PAFAH1B3 inh 19, PAFAH1B2 inh 18 and pPAFAH confirm 61*.
Screening N=C1CCC(=N)c2c1c(O)c1ccccc1c2O returned pPAFAH FP inh 64*, PAFAH2 FP inh 69*, PAFAH1B3 inh 44*, PAFAH1B2 inh 39* and pPAFAH confirm 41*.
Screening COc1ccc(CN(C)C(=O)CCc2ccc(S(=O)(=O)N3CCCCCC3)cc2)c(OC)c1 returned ASAP1 GAP inh -9, pPAFAH FP inh 12, ARFGAP1 inhibitor 8, PAFAH2 FP inh 1, PAFAH1B3 inh -2 and PAFAH1B2 inh 1.
NC(=O)c1ncn([C@@H]2O[C@H](CNCc3cccn3-c3ccncc3)[C@@H](O)[C@H]2O)n1 was read as ASAP1 GAP inh -4, ARFGAP1 inhibitor 8, PAFAH2 FP inh 1, PAFAH1B3 inh 1 and PAFAH1B2 inh 3.
Screening Cc1cc(-c2nnc(SCC(=O)Nc3nc(-c4ccc(Cl)cc4)cs3)o2)no1 returned ASAP1 GAP inh 1, pPAFAH FP inh 42*, ARFGAP1 inhibitor 12, PAFAH2 FP inh -16, PAFAH1B3 inh -7, PAFAH1B2 inh -4 and pPAFAH confirm 2.
Screening CCOC(=O)C(C(=O)OCC)c1cc(Br)c2noc3c2c1C(=O)c1ccccc1-3 returned ASAP1 GAP inh 6, pPAFAH FP inh 70*, ARFGAP1 inhibitor -4, PAFAH2 FP inh 28, PAFAH1B3 inh 22, PAFAH1B2 inh 7 and pPAFAH confirm 11.
For O=C(COC(=O)c1ccc2[nH]c3c(c2c1)CCCC3)Nc1ccccc1 the results were ASAP1 GAP inh 8, pPAFAH FP inh 43*, ARFGAP1 inhibitor 6, PAFAH2 FP inh 77*, PAFAH1B3 inh -2, PAFAH1B2 inh 3 and pPAFAH confirm 41*.
CCOC(=O)CCCCC1C(CCCC(=O)OCC)C=NN1C (centres undefined) was read as ASAP1 GAP inh 9, ARFGAP1 inhibitor 3, PAFAH2 FP inh 6, PAFAH1B3 inh 10 and PAFAH1B2 inh 4.
